Laboratory results published in publication PMC11847724 (Neoplasia (New York, N.Y.), 2025).
Like-named read-outs stand apart in the source and are kept apart here.

System: participants with advanced or metastatic solid tumors
Assay type: in vivo, human
How it was run: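 Open-label, first-in-human 3 + 3 escalation in adults with recurrent, locally advanced or metastatic solid tumors lacking standard therapy. Test compound was given orally once daily from 25 up to 700 mg/day (modified Fibonacci steps) in 28-day cycles for 6 to 8 cycles, with no intrapatient escalation. The safety population was everyone dosed at least once. AEs were coded by MedDRA and graded by NCI CTCAE v4.03. DLT was assessed in cycle 1, and MTD was the highest dose with DLT in under one-third of a cohort.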

CNC(=O)c1ccccc1Nc1nc(Nc2ccc3c(c2OC)CCC[C@H](N2CCN(CCO)CC2)C3)ncc1Cl [ESK-440]
AE: Decreased appetite (350 mg/day (n = 4)): 2 (50) Number (%) of participants
AE: Diarrhea (350 mg/day (n = 4)): 1 (25) Number (%) of participants
AE: Edema peripheral (350 mg/day (n = 4)): 0 Number (%) of participants
AE: Fatigue (350 mg/day (n = 4)): 2 (50) Number (%) of participants
AE: Nausea (350 mg/day (n = 4)): 2 (50) Number (%) of participants
AE: Pyrexia (350 mg/day (n = 4)): 1 (25) Number (%) of participants
AE: Vomiting (350 mg/day (n = 4)): 1 (25) Number (%) of participants
Any AE (350 mg/day (n = 4)): 4 (100) Number (%) of participants
Deaths (350 mg/day (n = 4)): 0 Number (%) of participants
Grade 3-5 AE (350 mg/day (n = 4)): 2 (50) Number (%) of participants
Other serious AEs (350 mg/day (n = 4)): 1 (25) Number (%) of participants
Treatment-related AE (350 mg/day (n = 4)): 3 (75) Number (%) of participants
Withdrawn from treatment due to AE (350 mg/day (n = 4)): 1 (25) Number (%) of participants
AE: Cough (500 mg/day (n = 6)): 1 (17) Number (%) of participants
AE: Decreased appetite (500 mg/day (n = 6)): 2 (33) Number (%) of participants
AE: Diarrhea (500 mg/day (n = 6)): 2 (33) Number (%) of participants
AE: Edema peripheral (500 mg/day (n = 6)): 0 Number (%) of participants
AE: Fatigue (500 mg/day (n = 6)): 2 (33) Number (%) of participants
AE: Nausea (500 mg/day (n = 6)): 5 (83) Number (%) of participants
AE: Pyrexia (500 mg/day (n = 6)): 2 (33) Number (%) of participants
AE: Vomiting (500 mg/day (n = 6)): 5 (83) Number (%) of participants
Any AE (500 mg/day (n = 6)): 6 (100) Number (%) of participants
Deaths (500 mg/day (n = 6)): 0 Number (%) of participants
Grade 3-5 AE (500 mg/day (n = 6)): 1 (17) Number (%) of participants
Other serious AEs (500 mg/day (n = 6)): 1 (17) Number (%) of participants
Treatment-related AE (500 mg/day (n = 6)): 5 (83) Number (%) of participants
Withdrawn from treatment due to AE (500 mg/day (n = 6)): 2 (33) Number (%) of participants
participants reporting a DLT (500 mg/day treatment group): 1 participants
AE: Cough (700 mg/day (n = 5)): 0 Number (%) of participants
AE: Decreased appetite (700 mg/day (n = 5)): 2 (40) Number (%) of participants
AE: Diarrhea (700 mg/day (n = 5)): 1 (20) Number (%) of participants
AE: Edema peripheral (700 mg/day (n = 5)): 1 (20) Number (%) of participants
AE: Fatigue (700 mg/day (n = 5)): 4 (80) Number (%) of participants
AE: Nausea (700 mg/day (n = 5)): 5 (100) Number (%) of participants
AE: Pyrexia (700 mg/day (n = 5)): 0 Number (%) of participants
AE: Vomiting (700 mg/day (n = 5)): 3 (60) Number (%) of participants
Any AE (700 mg/day (n = 5)): 5 (100) Number (%) of participants
Deaths (700 mg/day (n = 5)): 1 (20) Number (%) of participants
Grade 3-5 AE (700 mg/day (n = 5)): 4 (80) Number (%) of participants
Other serious AEs (700 mg/day (n = 5)): 0 Number (%) of participants
Treatment-related AE (700 mg/day (n = 5)): 5 (100) Number (%) of participants
Withdrawn from treatment due to AE (700 mg/day (n = 5)): 2 (40) Number (%) of participants
participants reporting a DLT (700 mg/day treatment group): 2 participants
deaths considered by investigators related to ESK-440 (4 deaths during study): None
AE cough (Overall (N = 32)): 16%
AE decreased appetite (Overall (N = 32)): 28%
AE diarrhea (Overall (N = 32)): 25%
AE fatigue (Overall (N = 32)): 53%
AE nausea (Overall (N = 32)): 53%
AE peripheral edema (Overall (N = 32)): 16%
AE pyrexia (Overall (N = 32)): 19%
AE vomiting (Overall (N = 32)): 38%
AE: Cough (Overall (N = 32)): 5 (16) Number (%) of participants
AE: Decreased appetite (Overall (N = 32)): 9 (28) Number (%) of participants
AE: Diarrhea (Overall (N = 32)): 8 (25) Number (%) of participants
AE: Edema peripheral (Overall (N = 32)): 5 (16) Number (%) of participants
AE: Fatigue (Overall (N = 32)): 17 (53) Number (%) of participants
AE: Nausea (Overall (N = 32)): 17 (53) Number (%) of participants
AE: Pyrexia (Overall (N = 32)): 6 (19) Number (%) of participants
AE: Vomiting (Overall (N = 32)): 12 (38) Number (%) of participants
Any AE (Overall (N = 32)): 31 (97) Number (%) of participants
Deaths (Overall (N = 32)): 4 (13) Number (%) of participants
Grade 3-5 AE (Overall (N = 32)): 15 (47) Number (%) of participants
Other serious AEs (Overall (N = 32)): 9 (28) Number (%) of participants
Withdrawn from treatment due to AE (Overall (N = 32)): 7 (22) Number (%) of participants
at least 1 AE (Overall (N = 32)): 97%
deaths reported during the study (Overall (N = 32)): 4
grade 3+ AEs (Overall (N = 32)): 47%
withdrew from treatment due to AEs (Overall (N = 32)): 22%
nature of the DLT (all 3 cases, considered related to ESK-440): grade 3 nausea
participants reporting a DLT (all dose groups): Three
changes in vital signs, ECG findings, physical exam findings, pulmonary function tests (during the study): no clinically significant changes
decline in ECOG performance status (from baseline): 13 participants
QTcF value meeting protocol-defined DLT criterion (>500 msec) (in vivo): No patient
no change from baseline in ECOG performance status (in vivo): Nineteen
SAEs considered related to ESK-440 (of SAEs in nine participants, nausea): 1
maximum tolerated dose (MTD) (oral, 28-day cycle, DLT in cycle 1): 500 mg/day
